Experiments:
[1] = target: T1, Protein farnesyltransferase (Homo sapiens, UniProt P49354+P49356); assay: Inhibition of human farnesyltransferase in an enzyme assay.
[2] = target: T2, Protein farnesyltransferase (Rattus norvegicus, UniProt Q02293+Q04631); assay: Inhibition of Farnesyltransferase in cells, evaluated in a radiotracer assay for farnesyltransferase inhibition (CRAFTI), in cultured H-ras-transformed Rat cells
[3] = target: T1, Protein farnesyltransferase; assay: Inhibition of Farnesyltransferase at 10 pM enzyme concentration
[4] = target: T1, Protein farnesyltransferase; assay: Inhibition of HDJ2 farnesylation in PSN-1 cells over 7 hr assay; assay type: functional, cell-based
Cytochrome P450 3A4 [5] = target: T3, Cytochrome P450 3A4 (Homo sapiens, UniProt P08684); assay: (§1) Inhibition of human Cytochrome P450 3A4 by macrocycles
[6] = target: T1, Protein farnesyltransferase; assay: Inhibition of HDJ2 farnesylation in PSN-1 cells over 7 hr assay in the presence of 50% human serum.; assay type: functional, cell-based
[7] = Bioavailability in dog (dose 1 mg/kg i.v.); settings: in vivo, iv
[8] = Clearance in dog (dose 1 mg/kg i.v.); settings: plasma, iv
Cytochrome P450 3A4 [9] = target: T3, Cytochrome P450 3A4; assay: Inhibition of dog Cytochrome P450 3A by macrocycles
[10] = target: Geranylgeranyl transferase type I (Homo sapiens, UniProt P49354+P53609); assay: Inhibitory activity against geranylgeranyl transferase; assay type: protein-complex assay
[11] = Pharmacokinetic data at 0.5 mg/kg dose given to dogs intravenously.; assay type: ADME, organism-based, Canis lupus familiaris; design: dose 0.5 mg/kg, route intravenous; settings: dog, iv; for half-life / Vd: in vivo; for Vd: read-out: Vdss; for clearance: plasma, read-out: Clp
Summary of the method: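 Compound was given intravenously in DMSO to two dogs, in some cases as a mixture with five other compounds. Plasma levels were measured by LC-MS.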

[12] = Pharmacokinetic data at 1 mg/kg dose given to dogs intravenously; assay type: ADME, organism-based, Canis lupus familiaris; design: dose 1 mg/kg, route intravenous; settings: dog, iv
Summary of the method: (§2)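 Dogs, two per compound, dosed intravenously in DMSO or orally as a 0.5% methocellulose suspension. Some compounds were given intravenously as a cassette with five other compounds. Plasma levels were quantitated by LCMS.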

[13] = Pharmacokinetic data for dose given to dogs intravenously (oral PK study in parentheses); assay type: ADME, organism-based, Canis lupus familiaris; settings: dog, in vivo
Summary of the method: as §2

[14] = suboptimal plasma half-life caused a10% prolongation of QTc interval in dogs at a plasma level of […]; assay type: ADME, organism-based, Canis lupus familiaris; settings: dog
[15] = Oral bioavailability of active FTIs in dogs; assay type: ADME, organism-based, Canis lupus familiaris; settings: dog, in vivo
[16] = target: T1, Protein farnesyltransferase; assay: Inhibition of Farnesyltransferase at 10 pM enzyme concentration; remark: listed apart in the source
[17] = target: T2, Protein farnesyltransferase; assay: Inhibition of Farnesyltransferase in H-ras-transformed Rat cells by radiotracer assay (CRAFTI)
[18] = target: T1, Protein farnesyltransferase; assay: Inhibition of HDJ2 farnesylation in PSN-1 cells over 7 hr assay in the presence of 50% human serum; assay type: functional, cell-based
Cytochrome P450 3A4 [19] = target: T3, Cytochrome P450 3A4; assay: as §1; assay type: ADME
Summary of the method: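 Pooled liver microsomes, dog (7) or human (8, 9), at 0.25 mg protein/mL were incubated 10 min with 75 µM testosterone and an NADPH-generating system, with or without compound (0.05-100 µM). 6β-Hydroxytestosterone was quantified by LC-MS/MS against a cortisone internal standard. IC50 was taken from product formed relative to the control incubation.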

[20] = target: Voltage-gated inwardly rectifying potassium channel KCNH2 (Homo sapiens, UniProt Q12809); assay: Inflection point affinity for binding to K+ channel HERG.; settings: IP
Chain of Voltage-gated inwardly rectifying potassium channel KCNH2 (Q12809 whole entry): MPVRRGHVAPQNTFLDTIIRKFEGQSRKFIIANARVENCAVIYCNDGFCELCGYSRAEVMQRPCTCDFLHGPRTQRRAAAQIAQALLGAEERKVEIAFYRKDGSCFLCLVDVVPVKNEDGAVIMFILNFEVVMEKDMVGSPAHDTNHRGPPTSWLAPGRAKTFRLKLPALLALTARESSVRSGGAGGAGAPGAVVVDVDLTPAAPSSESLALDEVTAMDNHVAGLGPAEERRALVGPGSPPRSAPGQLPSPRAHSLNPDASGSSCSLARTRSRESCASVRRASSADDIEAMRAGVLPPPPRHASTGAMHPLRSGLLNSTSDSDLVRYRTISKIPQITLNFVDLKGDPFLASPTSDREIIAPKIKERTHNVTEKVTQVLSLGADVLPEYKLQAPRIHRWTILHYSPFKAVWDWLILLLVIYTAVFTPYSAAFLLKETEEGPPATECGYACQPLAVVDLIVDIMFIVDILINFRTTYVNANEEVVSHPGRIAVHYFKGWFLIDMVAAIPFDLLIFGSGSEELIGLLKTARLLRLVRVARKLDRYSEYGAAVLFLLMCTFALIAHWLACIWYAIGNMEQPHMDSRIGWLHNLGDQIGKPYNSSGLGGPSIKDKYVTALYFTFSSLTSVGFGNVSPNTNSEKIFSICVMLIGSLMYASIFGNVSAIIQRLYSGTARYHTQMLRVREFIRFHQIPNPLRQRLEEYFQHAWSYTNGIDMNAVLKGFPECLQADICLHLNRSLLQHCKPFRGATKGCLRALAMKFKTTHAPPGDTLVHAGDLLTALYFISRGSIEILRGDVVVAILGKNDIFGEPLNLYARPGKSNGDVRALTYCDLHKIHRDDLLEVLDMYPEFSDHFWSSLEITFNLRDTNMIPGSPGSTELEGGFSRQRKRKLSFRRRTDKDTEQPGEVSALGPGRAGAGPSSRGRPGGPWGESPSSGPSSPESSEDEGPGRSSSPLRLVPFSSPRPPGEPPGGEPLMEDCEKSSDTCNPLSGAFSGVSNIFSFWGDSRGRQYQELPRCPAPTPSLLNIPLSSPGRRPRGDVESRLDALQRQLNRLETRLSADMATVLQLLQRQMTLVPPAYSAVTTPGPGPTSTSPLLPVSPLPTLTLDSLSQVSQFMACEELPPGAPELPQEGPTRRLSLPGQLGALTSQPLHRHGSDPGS

T3 sequence (P08684 whole entry): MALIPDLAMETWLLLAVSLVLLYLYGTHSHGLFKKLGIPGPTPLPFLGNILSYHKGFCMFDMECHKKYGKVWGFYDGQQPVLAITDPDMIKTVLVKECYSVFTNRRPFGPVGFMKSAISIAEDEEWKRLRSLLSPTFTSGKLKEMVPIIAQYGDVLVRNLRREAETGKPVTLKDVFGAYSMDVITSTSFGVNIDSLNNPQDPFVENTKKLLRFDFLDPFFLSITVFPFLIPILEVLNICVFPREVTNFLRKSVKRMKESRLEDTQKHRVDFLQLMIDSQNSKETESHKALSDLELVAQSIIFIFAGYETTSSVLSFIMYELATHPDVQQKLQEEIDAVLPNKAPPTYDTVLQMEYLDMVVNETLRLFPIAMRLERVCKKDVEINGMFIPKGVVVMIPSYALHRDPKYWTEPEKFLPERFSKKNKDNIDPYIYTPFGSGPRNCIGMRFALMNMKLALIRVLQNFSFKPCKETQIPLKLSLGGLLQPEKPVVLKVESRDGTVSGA

Row | SMILES | IC50 [1] [nM] | IC50 [2] [nM] | IC50 [10] [nM] | half-life [11] [h] | Vd [11] [L/kg] | clearance [11] [mL/min/kg] | also measured
1 | N#Cc1ccc2cc1Oc1ccc3cccc(c3c1)N1CC[C@@H](NCc3cncn3C2)C1=O | 1.6 | 4.4 | – | – | – | – | –
2 | N#Cc1ccc2cc1Oc1ccc3cccc(c3c1)N1CCC(NCCc3cncn3C2)C1=O (stereo in doubt; 66) | – | 0.32 | – | – | – | – | IC50 [3]: 0.19 nM; EC50 [4]: 4.3 nM; IC50 (Cytochrome P450 3A4 [5]): 6000 nM; EC50 [6]: 7.5 nM; Vd [7]: 0.57 L/kg; bioavailability [7]: 92%; half-life [7]: 2 h; clearance [8]: 3.9 mL/min/kg; IC50 (Cytochrome P450 3A4 [9]): 600 nM
3 | N#Cc1ccc2cc1Oc1ccc(Br)c(c1)CN1CCC(NCc3cncn3C2)C1=O (stereo unspecified) | 1.4 | 0.19 | 9200 | 1.6 | 0.53 | 3.2 | EC50 [4]: 1.6 nM; IC50 (Cytochrome P450 3A4 [5]): 6100 nM; EC50 [6]: 1 nM
4 | CC1c2ccc(C#N)c(c2)Oc2cccc(c2)CN2CCC(NCc3cncn31)C2=O (single isomer, unassigned; diastereomer B) | 1.9 | 0.87 | – | 0.78 | 0.69 | 12 | IC50 (Cytochrome P450 3A4 [9]): 6100 nM
5 | N#Cc1ccc2cc1Oc1ccc3c(c1)[C@@H](CCO3)N1CC[C@H](NCc3cncn3C2)C1=O | – | 1.8 | – | – | – | – | –
6 | N#Cc1ccc(Cn2cncc2CN[C@H]2CCN(Cc3cccc(Cl)c3)C2=O)cc1 | – | – | – | – | – | – | half-life ([12]; in vivo): 1.1 h; Vd ([12]; in vivo, read-out: Vdss): 0.45 L/kg; clearance ([12]; plasma, read-out: Clp): 5.8 mL/min/kg; bioavailability [13]: 81%; IC50 (Cytochrome P450 3A4 [5]): 1000 nM; half-life [14]: 1.1 h; bioavailability [15]: 81%
7 | N#Cc1ccc2cc1Oc1ccc3c(c1)[C@H](CC3)N1CC[C@@H](NCc3cncn3C2)C1=O | – | 41 | – | 4.2 | 0.5 | 1.3 | IC50 (Cytochrome P450 3A4 [5]): 2800 nM; IC50 (Cytochrome P450 3A4 [9]): 14800 nM
8 | N#Cc1ccc2cc1Oc1ccc3c(c1)[C@@H](CCO3)N1CC[C@@H](NCc3cncn3C2)C1=O | – | 0.063 | – | – | – | – | Vd [7]: 0.34 L/kg; half-life [7]: 0.9 h; clearance [8]: 5.5 mL/min/kg
9 | N#Cc1ccc2cc1Oc1ccc3cccc(c3c1)N1CCN(CC1=O)Cc1cncn1C2 | – | 0.29 | – | – | – | – | –
10 | N#Cc1ccc2cc1Oc1ccc3c(c1)[C@@H](CCC3)N1CC[C@H](NCc3cncn3C2)C1=O | 1.5 | 0.21 | 2200 | – | – | – | EC50 [4]: 3 nM; EC50 [6]: 4.4 nM
11 | N#Cc1ccc2cc1Oc1cccc(c1)-c1ccccc1N1CCC(NCc3cncn3C2)C1=O (stereo unspecified) | 1.3 | 0.032 | 810 | 0.88 | 0.61 | 8 | EC50 [4]: 0.67 nM; IC50 (Cytochrome P450 3A4 [5]): < 50 nM; EC50 [6]: 0.58 nM; IC50 [16]: 0.06 nM
12 | N#Cc1ccc2cc1Oc1cccc(c1)CN1CC[C@H](NCc3cncn3C2)C1=O | 54 | – | – | – | – | – | IC50 [17]: 13 nM
13 | N#Cc1ccc2cc1Oc1cccc(c1)C(c1ccccc1)N1CCC(NCc3cncn3C2)C1=O (stereo in doubt; 26A) | 58 | 230 | 1600 | – | – | – | –
14 | N#Cc1ccc2cc1Oc1ccc3c(c1)[C@H](CC3)N1CC[C@H](NCc3cncn3C2)C1=O | – | 93 | – | – | – | – | –
15 | CC1c2ccc(C#N)c(c2)Oc2cccc(c2)CN2CCC(NCc3cncn31)C2=O (single isomer, unassigned; diastereomer A) | 170 | 74 | > 20000 | – | – | – | –
16 | N#Cc1ccc2cc1Oc1ccc3c(c1)[C@@H](CCC3)N1CC[C@@H](NCc3cncn3C2)C1=O [(1R,5R)-30-OXO-19-OXA-2,6,10,12-TETRAAZAHEXACYCLO[18.6.2.1^{2,5}.1^{14,18}.0^{8,12}.0^{23,27}]TRIACONTA-8,10,14(29),15,17,20(28),21,23(27)-OCTAENE-17-CARBONITRILE (STRUCTURAL MIX)] | < 1 | 0.054 | 390 | 0.48 | 0.36 | 7.3 | EC50 [18]: 0.25 nM; EC50 [4]: 0.18 nM
17 | CN1Cc2cncn2Cc2ccc(C#N)c(c2)Oc2ccc3cccc(c3c2)N2CCC1C2=O (stereo unspecified) | 4.9 | 39 | 2200 | 10.1 | 0.21 | 0.26 | IC50 (Cytochrome P450 3A4 [5]): 5000 nM
18 | N#Cc1ccc2cc1Oc1cccc(c1)C(c1cccc(Cl)c1)N1CCC(NCc3cncn3C2)C1=O (single isomer, unassigned; diastereomer A) | 25 | – | 820 | – | – | – | IC50 [17]: 210 nM
19 | CN1CCc2cncn2Cc2ccc(C#N)c(c2)Oc2ccc3cccc(c3c2)N2CC[C@H]1C2=O | – | 0.21 | – | 1.9 | 0.25 | 1.4 | –
20 | CN1CCc2cncn2Cc2ccc(C#N)c(c2)Oc2ccc3cccc(c3c2)N2CC[C@@H]1C2=O | – | 0.57 | – | – | – | – | –
21 | N#Cc1ccc2cc1Oc1ccc3cccc(c3c1)N1CC[C@H](NCc3cncn3C2)C1=O | – | 3.8 | – | – | – | – | EC50 [4]: 48 nM; EC50 [6]: 130 nM
22 | N#Cc1ccc2cc1Oc1ccc3cccc(c3c1)N1CCC(NCCc3cncn3C2)C1=O (stereo in doubt; 67) | – | 0.44 | – | – | – | – | –
23 | N#Cc1ccc2cc1Oc1cccc(c1)C(c1cccc(Cl)c1)N1CCC(NCc3cncn3C2)C1=O (single isomer, unassigned; diastereomer B) | 2.5 | 200 | 7000 | – | – | – | –
24 | N#Cc1ccc2cc1Oc1cccc(c1)CN1CC[C@@H](NCc3cncn3C2)C1=O | – | 0.66 | – | – | – | – | EC50 [18]: 13 nM; IC50 [3]: 2 nM; EC50 [4]: 6.1 nM
25 | N#Cc1ccc2cc1Oc1ccc3cccc(c3c1)N1CC[C@H](NC(=O)Cc3cncn3C2)C1=O | – | 6.8 | – | 1.7 | 0.19 | 1.5 | IC50 (Cytochrome P450 3A4 [19]): 8100 nM
26 | N#Cc1ccc2cc1Oc1ccc3cccc(c3c1)N1CC[C@@H](NC(=O)Cc3cncn3C2)C1=O | – | 13 | – | – | – | – | –
27 | N#Cc1ccc2cc1Oc1cccc(c1)C(c1ccccc1)N1CCC(NCc3cncn3C2)C1=O (single isomer, unassigned; diastereomer B) | 10 | – | 5800 | – | – | – | IC50 [17]: 34 nM
28 | CN1Cc2cncn2Cc2ccc(C#N)c(c2)Oc2ccc3c(c2)C(CC3)N2CCC1C2=O (stereo unspecified) | 1.4 | 0.64 | > 20000 | – | – | – | IC50 [20]: 2600 nM
29 | N#Cc1ccc2cc1Oc1cc(Cl)cc(c1)CN1CCC(NCc3cncn3C2)C1=O (stereo unspecified) | 23 | – | > 20000 | – | – | – | IC50 [17]: 6.4 nM
30 | N#Cc1ccc2cc1Oc1ccc3c(c1)[C@@H](CC3)N1CC[C@@H](NCc3cncn3C2)C1=O | – | 0.22 | – | 1.7 | 0.27 | 2.1 | IC50 (Cytochrome P450 3A4 [5]): 6600 nM; IC50 (Cytochrome P450 3A4 [9]): 10400 nM

Source: ChEMBL document CHEMBL1135455, “3-Aminopyrrolidinone farnesyltransferase inhibitors: design of macrocyclic compounds with improved pharmacokinetics and excellent cell potency” (J Med Chem, 2002)
